Reference: ChEMBL document CHEMBL3792302, “N-Phenyl indole derivatives as AT1 antagonists with anti-hypertension activities: Design, synthesis and biological evaluation” (Eur J Med Chem, 2016)
Each block holds one compound with its values, some of them ahead of it. Activity calls are given as the source filed them. The rule behind the calls is not given here.

Assays:
[1] = (§1) Displacement of [125I]-Sar1,Ile8-angiotensin 2 from AT1 receptor in Sprague-Dawley rat vascular smooth muscle cells after 150 mins by gamma counting analysis
Outline: (§2)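 Competition radioligand binding to the AT1 receptor was run on vascular smooth muscle cells with [125I]-AII as the labelled ligand. Affinity is reported as IC50 and Ki, given as ± SEM.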

Rattus norvegicus [2] = species: Rattus norvegicus; test: as §1; outline: as §2
Rattus norvegicus [3] = test: Antihypertensive activity in SHR rat assessed as reduction in mean blood pressure at 5 mg/kg, po measured upto 24 hrs post dosing; type: functional, organism-based
Outline: (§3)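 Spontaneously hypertensive rats received test agents orally at 5 or 10 mg/kg, with losartan and telmisartan at 10 mg/kg as references. Mean blood pressure was tracked for over 24 h after dosing and compared with a negative control group. Significance versus control was set at p<0.05 and p<0.01.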

Rattus norvegicus [4] = test: Antihypertensive activity in SHR rat assessed as reduction in mean blood pressure at 10 mg/kg, po measured upto 24 hrs post dosing; type: functional; outline: as §3
Rattus norvegicus [5] = test: Antihypertensive activity in po dosed SHR rat assessed as reduction in mean blood pressure measured upto 24 hrs post dosing; type: functional, organism-based
Outline: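 In spontaneously hypertensive rats, test compounds were given orally at 5 and 10 mg/kg, with losartan and telmisartan references at 10 mg/kg. Mean blood pressure was followed over time to beyond 24 h post-dose and compared with a negative control group. Significance was set at p<0.05 and p<0.01.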

Rattus norvegicus [6] = test: Antihypertensive activity in SHR rat assessed as reduction in mean blood pressure at 10 mg/kg, po measured after 6 hrs post dosing; type: functional; outline: as §3
[7] = Acute toxicity in ICR mouse assessed as mortality at 307.20 mg/kg, ig administered daily for 2 weeks measured during compound dosing; type: organism-based; details: in vivo, po, 307.2 mg/kg
Outline: (§4)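 Mice were given single-compound dose groups of 307.20, 384.00, 480.00, 600.00, 750.00 and 937 mg/kg. Body weight of survivors was checked after 2 weeks. Mortality (%) was scored per dose group, and LD50 with 95% confidence interval was derived from log(dose) versus mortality.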

[8] = Acute toxicity in ICR mouse assessed as mortality at 384 mg/kg, ig administered daily for 2 weeks measured during compound dosing; type: organism-based; details: in vivo, po; outline: as §4
[9] = Acute toxicity in ICR mouse assessed as mortality at 480 mg/kg, ig administered daily for 2 weeks measured during compound dosing; type: organism-based; details: in vivo, po; outline: as §4
[10] = Acute toxicity in ICR mouse assessed as mortality at 600 mg/kg, ig administered daily for 2 weeks measured during compound dosing; type: organism-based; details: in vivo, po; outline: as §4
[11] = Acute toxicity in ICR mouse assessed as mortality at 750 mg/kg, ig administered daily for 2 weeks measured during compound dosing; type: organism-based; details: in vivo, po; outline: as §4
[12] = Acute toxicity in ICR mouse assessed as mortality at 937 mg/kg, ig administered daily for 2 weeks measured during compound dosing; type: organism-based; details: in vivo, po; outline: as §4
[13] = Acute toxicity in intragastrically dosed ICR mouse assessed as mortality administered daily for 2 weeks measured during compound dosing; type: organism-based; details: in vivo, po; outline: as §4
Mus musculus [14] = test: Acute toxicity in ICR mouse assessed as skin changes at 307.20 mg/kg, ig administered daily for 2 weeks measured during compound dosing; type: organism-based; details: in vivo, po, 307.2 mg/kg, 336 h; outline: as §4
Mus musculus [15] = test: Acute toxicity in ICR mouse assessed as skin changes at 384 mg/kg, ig administered daily for 2 weeks measured during compound dosing; type: organism-based; details: in vivo, po, 336 h; outline: as §4
Mus musculus [16] = test: Acute toxicity in ICR mouse assessed as mobility at 307.20 mg/kg, ig administered daily for 2 weeks measured during compound dosing; type: organism-based; details: in vivo, po, 307.2 mg/kg, 336 h; outline: as §4
Mus musculus [17] = test: Acute toxicity in ICR mouse assessed as mobility at 384 mg/kg, ig administered daily for 2 weeks measured during compound dosing; type: organism-based; details: in vivo, po, 336 h; outline: as §4
Mus musculus [18] = test: Acute toxicity in ICR mouse assessed as aggressiveness at 307.20 mg/kg, ig administered daily for 2 weeks measured during compound dosing; type: organism-based; details: in vivo, po, 307.2 mg/kg, 336 h; outline: as §4
Mus musculus [19] = test: Acute toxicity in ICR mouse assessed as aggressiveness at 384 mg/kg, ig administered daily for 2 weeks measured during compound dosing; type: organism-based; details: in vivo, po, 336 h; outline: as §4
Mus musculus [20] = test: Acute toxicity in ICR mouse assessed as respiratory movements at 307.20 mg/kg, ig administered daily for 2 weeks measured during compound dosing; type: organism-based; details: in vivo, po, 307.2 mg/kg, 336 h; outline: as §4
Mus musculus [21] = test: Acute toxicity in ICR mouse assessed as respiratory movements at 384 mg/kg, ig administered daily for 2 weeks measured during compound dosing; type: organism-based; details: in vivo, po, 336 h; outline: as §4
Mus musculus [22] = test: Acute toxicity in ICR mouse assessed as change in body weight at 307.20 to 937 mg/kg, ig administered daily for 2 weeks during compound dosing; type: organism-based; details: in vivo, po, 336 h; outline: as §4
Mus musculus [23] = test: Acute toxicity in ICR mouse assessed as obvious untoward reaction at 307.20 to 937, ig administered daily for 2 weeks during compound dosing; type: organism-based; details: in vivo, po, 336 h; outline: as §4
Mus musculus [24] = test: Acute toxicity in ICR mouse assessed as pathological changes in organs and tissues at 307.20 to 937, ig administered daily for 2 weeks measured on fifteenth day; type: organism-based; details: in vivo, po, 336 h
Mus musculus [25] = test: Acute toxicity in ICR mouse assessed as hyperthyroidism at 480 to 937 mg/kg, ig administered daily for 2 weeks measured after 6 hrs post last dose; details: in vivo, po

SMILES: Cc1cc(-c2nc3ccccc3n2C)cc2c1nc(C)n2Cc1ccc2c(ccn2-c2ccccc2C(=O)O)c1
IC50 [1]: 8.25 nM | Ki [1]: 5.13 nM | Activity (Rattus norvegicus [2]): Dose-dependent effect | Activity (Rattus norvegicus [4]): 44 mmHg

SMILES: CCCc1nc2c(C)cc(-c3nc4ccccc4n3C)cc2n1Cc1ccc2c(ccn2-c2ccccc2C(=O)O)c1
IC50 [1]: 3.76 nM | Ki [1]: 2.35 nM | Activity (Rattus norvegicus [2]): Dose-dependent effect | Activity (Rattus norvegicus [3]): Active | Activity (Rattus norvegicus [4]): Active

SMILES: CCCCc1nc2c(C)cc(-c3ccccn3)cc2n1Cc1cccc2c1ccn2-c1ccccc1C(=O)O
IC50 [1]: 5.63 nM | Ki [1]: 4.08 nM | Activity (Rattus norvegicus [2]): Dose-dependent effect | Activity (Rattus norvegicus [3]): Active | Activity (Rattus norvegicus [4]): Active

SMILES: CCc1nc2c(C)cc(-c3ccccn3)cc2n1Cc1ccc2c(ccn2-c2ccccc2C(=O)O)c1
IC50 [1]: 1.17 nM | Ki [1]: 0.84 nM | Activity (Rattus norvegicus [2]): Dose-dependent effect | Activity (Rattus norvegicus [4]): 42 mmHg

SMILES: CCc1nc2c(C)cc(-c3nc4ccccc4n3C)cc2n1Cc1cccc2c1ccn2-c1ccccc1C(=O)O
IC50 [1]: 1.83 nM | Ki [1]: 1.14 nM | Activity (Rattus norvegicus [2]): Dose-dependent effect | Activity (Rattus norvegicus [3]): Active | Activity (Rattus norvegicus [4]): Active

SMILES: CCCCc1nc(Cl)c(CO)n1Cc1ccc(-c2ccccc2-c2nnn[nH]2)cc1 [LOSARTAN]
IC50 [1]: 20.1 nM | Ki [1]: 13.1 nM | Activity (Rattus norvegicus [2]): Dose-dependent effect | Activity (Rattus norvegicus [4]): 43 mmHg

SMILES: CCCc1nc2c(C)cc(-c3nc4ccccc4n3C)cc2n1Cc1cccc2c1ccn2-c1ccccc1C(=O)O
IC50 [1]: 0.36 nM | Ki [1]: 0.23 nM | Activity (Rattus norvegicus [2]): Dose-dependent effect | Activity (Rattus norvegicus [3]): Active | Activity (Rattus norvegicus [4]): Active | Activity (Rattus norvegicus [5]): Dose-dependent effect | Activity (Rattus norvegicus [6]): 64 mmHg | mortality at 336 h [7]: 0% | mortality at 336 h [8]: 10% | mortality at 336 h [9]: 50% | mortality at 336 h [10]: 60% | mortality at 336 h [11]: 90% | mortality at 336 h [12]: 100% | LD50 at 336 h [13]: 526 mg/kg | Activity (Mus musculus [14]): Non-toxic | Activity (Mus musculus [15]): Non-toxic | Activity (Mus musculus [16]): Non-toxic | Activity (Mus musculus [17]): Non-toxic | Activity (Mus musculus [18]): Non-toxic | Activity (Mus musculus [19]): Non-toxic | Activity (Mus musculus [20]): Non-toxic | Activity (Mus musculus [21]): Non-toxic | Activity (Mus musculus [22]): Non-toxic | Activity (Mus musculus [23]): Non-toxic | Activity (Mus musculus [24]): Non-toxic | Activity (Mus musculus [25]): Toxic

SMILES: Cc1cc(-c2nc3ccccc3n2C)cc2c1nc(C)n2Cc1cccc2c1ccn2-c1ccccc1C(=O)O
IC50 [1]: 7.46 nM | Ki [1]: 4.66 nM | Activity (Rattus norvegicus [2]): Dose-dependent effect | Activity (Rattus norvegicus [3]): inactive | Activity (Rattus norvegicus [4]): inactive

SMILES: CCCCCc1nc2c(C)cc(-c3nc4ccccc4n3C)cc2n1Cc1ccc2c(ccn2-c2ccccc2C(=O)O)c1
IC50 [1]: 0.92 nM | Ki [1]: 0.67 nM | Activity (Rattus norvegicus [2]): Dose-dependent effect | Activity (Rattus norvegicus [4]): 53 mmHg

SMILES: CCCc1nc2c(C)cc(-c3nc4ccccc4n3C)cc2n1Cc1cccc2c1ccn2-c1ccccc1-c1nnn[nH]1
IC50 [1]: 3.39 nM | Ki [1]: 2.12 nM | Activity (Rattus norvegicus [2]): Dose-dependent effect | Activity (Rattus norvegicus [3]): Active | Activity (Rattus norvegicus [4]): Active

SMILES: CCc1nc2c(C)cc(-c3ccccn3)cc2n1Cc1cccc2c1ccn2-c1ccccc1C(=O)O
IC50 [1]: 3.55 nM | Ki [1]: 2.57 nM | Activity (Rattus norvegicus [2]): Dose-dependent effect | Activity (Rattus norvegicus [3]): Active | Activity (Rattus norvegicus [4]): Active

The next lines start with results.

IC50 [1]: 2.61 nM | Activity (Rattus norvegicus [2]): Dose-dependent effect
SMILES: CCCCc1nc2c(C)cc(-c3nc4ccccc4n3C)cc2n1Cc1cccc2c1ccn2-c1ccccc1C(=O)O
Ki [1]: 1.63 nM | Activity (Rattus norvegicus [3]): inactive | Activity (Rattus norvegicus [4]): inactive

IC50 [1]: 11.3 nM | Activity (Rattus norvegicus [2]): Dose-dependent effect
SMILES: CCCCCc1nc2c(C)cc(-c3nc4ccccc4n3C)cc2n1Cc1cccc2c1ccn2-c1ccccc1C(=O)O
Ki [1]: 7.06 nM | Activity (Rattus norvegicus [3]): inactive | Activity (Rattus norvegicus [4]): inactive

IC50 [1]: 5.61 nM | Activity (Rattus norvegicus [2]): Dose-dependent effect
SMILES: CCCCc1nc2c(C)cc(-c3ccccn3)cc2n1Cc1ccc2c(ccn2-c2ccccc2C(=O)O)c1
Ki [1]: 4.06 nM | Activity (Rattus norvegicus [3]): inactive | Activity (Rattus norvegicus [4]): inactive

IC50 [1]: 4.7 nM | Activity (Rattus norvegicus [2]): Dose-dependent effect
SMILES: CCCc1nc2c(C)cc(-c3ccccn3)cc2n1Cc1cccc2c1ccn2-c1ccccc1C(=O)O
Ki [1]: 3.4 nM | Activity (Rattus norvegicus [3]): Active | Activity (Rattus norvegicus [4]): Active

IC50 [1]: 2.23 nM | Activity (Rattus norvegicus [2]): Dose-dependent effect
SMILES: CCCCc1nc2c(C)cc(-c3nc4ccccc4n3C)cc2n1Cc1ccc2c(ccn2-c2ccccc2C(=O)O)c1
Ki [1]: 1.39 nM | Activity (Rattus norvegicus [3]): Active | Activity (Rattus norvegicus [4]): Active

IC50 [1]: 13.1 nM | Activity (Rattus norvegicus [2]): Dose-dependent effect
SMILES: CCc1nc2c(C)cc(-c3nc4ccccc4n3C)cc2n1Cc1ccc2c(ccn2-c2ccccc2C(=O)O)c1
Ki [1]: 8.16 nM | Activity (Rattus norvegicus [3]): inactive | Activity (Rattus norvegicus [4]): inactive

IC50 [1]: 3.27 nM | Activity (Rattus norvegicus [2]): Dose-dependent effect
SMILES: CCCc1nc2c(C)cc(-c3ccccn3)cc2n1Cc1ccc2c(ccn2-c2ccccc2C(=O)O)c1
Ki [1]: 2.37 nM | Activity (Rattus norvegicus [4]): 43 mmHg

IC50 [1]: 3.8 nM | Activity (Rattus norvegicus [2]): Dose-dependent effect
SMILES: CCCc1nc2c(C)cc(-c3nc4ccccc4n3C)cc2n1Cc1ccc(-c2ccccc2C(=O)O)cc1 [TELMISARTAN]
Ki [1]: 2.75 nM | Activity (Rattus norvegicus [4]): Active
